ChEMBL document CHEMBL2331482, “Synthesis of some new 2-(3-pyridyl)-4,5-disubstituted thiazoles as potent antimicrobial agents” (2013)
≈ marks a conversion by molar mass, not a printed value. Calls of active or inactive are those of the source. The rule behind the calls is not given here.

What was measured:
Assay type in all cases: functional
Candida albicans = experiment: Antifungal activity against Candida albicans RCMB 05035 assessed as growth inhibition after 48 hrs by twofold serial dilution method
Summary of the method: (§1)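 Fungi were tested by microdilution in Sabouraud liquid medium. Only compounds with disc-diffusion zones >10 mm went on to this test. DMF stocks (1000 µg/mL) were serially diluted twofold to 500–0.007 µg/mL. Sealed plates were held 48 h at 25 °C in a humid chamber. MIC was the lowest concentration without visible turbidity. DMF and uninoculated-medium controls ran in parallel.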

Bacillus subtilis = experiment: Antibacterial activity against Bacillus subtilis RCMB 010063 assessed as growth inhibition after 24 hrs by twofold serial dilution method; conditions: RCMB 010063, 24 h
Summary of the method: (§2)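 Broth microdilution in Müller–Hinton broth, 96-well plates. Only compounds giving disc-diffusion zones >10 mm were tested. DMF stocks (1000 µg/mL) were diluted twofold to a final 500–0.007 µg/mL, with about 10^6 CFU/mL bacteria. Sealed plates ran 24 h at 37 °C in a humid chamber. MIC was the lowest concentration with no visible turbidity. DMF and uninoculated-medium controls were included.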

Pseudomonas aeruginosa = experiment: Antibacterial activity against Pseudomonas aeruginosa RCMB 010043 assessed as growth inhibition after 24 hrs by twofold serial dilution method; summary of the method: as §2
Staphylococcus aureus = experiment: Antibacterial activity against Staphylococcus aureus RCMB 010027 assessed as growth inhibition after 24 hrs by twofold serial dilution method; conditions: RCMB 010027, 24 h; summary of the method: as §2
Enterococcus faecalis = experiment: Antibacterial activity against Enterococcus faecalis RCMB 010068 assessed as growth inhibition after 24 hrs by twofold serial dilution method; summary of the method: as §2
Proteus vulgaris = experiment: Antibacterial activity against Proteus vulgaris RCMB 010085 assessed as growth inhibition after 24 hrs by twofold serial dilution method; summary of the method: as §2
Talaromyces marneffei = experiment: Antifungal activity against Penicillium marneffei RCMB 01267 assessed as growth inhibition after 48 hrs by twofold serial dilution method; summary of the method: as §1
Geotrichum candidum = experiment: Antifungal activity against Geotricum candidum RCMB 05096 assessed as growth inhibition after 48 hrs by twofold serial dilution method; conditions: RCMB 05096, 48 h; summary of the method: as §1
Streptococcus pyogenes = experiment: Antibacterial activity against Streptococcus pyogenes RCMB 010015 assessed as growth inhibition after 24 hrs by twofold serial dilution method; summary of the method: as §2
Aspergillus clavatus = experiment: Antifungal activity against Aspergillus clavatus RCMB 02593 assessed as growth inhibition after 48 hrs by twofold serial dilution method; conditions: RCMB 02593, 48 h; summary of the method: as §1
[1] = system: Staphylococcus epidermidis; experiment: Antibacterial activity against Staphylococcus epidermidis RCMB 010024 assessed as growth inhibition after 24 hrs by twofold serial dilution method; conditions: RCMB 010024, 24 h; summary of the method: as §2
Aspergillus fumigatus = experiment: Antifungal activity against Aspergillus fumigatus RCMB 02564 assessed as growth inhibition after 48 hrs by twofold serial dilution method; conditions: RCMB 02564, 48 h; summary of the method: as §1
Shigella flexneri = experiment: Antibacterial activity against Shigella flexneri RCMB 0100542 assessed as growth inhibition after 24 hrs by twofold serial dilution method; summary of the method: as §2
Klebsiella pneumoniae = experiment: Antibacterial activity against Klebsiella pneumoniae RCMB 010093 assessed as growth inhibition after 24 hrs by twofold serial dilution method; summary of the method: as §2
Neisseria gonorrhoeae = experiment: Antibacterial activity against Neisseria gonorrhoeae RCMB 010076 assessed as growth inhibition after 24 hrs by twofold serial dilution method; summary of the method: as §2
[2] = system: Staphylococcus epidermidis; experiment: Ratio of ampicillin MIC to compound MIC for Staphylococcus epidermidis RCMB 010024

Row | Compound | MIC (Bacillus subtilis) [µg/mL] | MIC (Pseudomonas aeruginosa) | MIC (Staphylococcus aureus) [µg/mL] | MIC (Enterococcus faecalis; RCMB 010068, 24 h) [µg/mL] | MIC (Proteus vulgaris) | MIC (Talaromyces marneffei; RCMB 01267, 48 h) [µg/mL] | MIC (Geotrichum candidum) [µg/mL] | MIC (Streptococcus pyogenes) | MIC (Aspergillus clavatus) [µg/mL] | MIC [1] [µg/mL] | MIC (Aspergillus fumigatus) [µg/mL] | MIC (Shigella flexneri) | MIC (Klebsiella pneumoniae) | MIC (Neisseria gonorrhoeae) | MIC (Streptococcus pyogenes; RCMB 010015, 24 h) [µg/mL] | MIC (Candida albicans; RCMB 05035, 48 h) [µg/mL] | MIC (Proteus vulgaris; RCMB 010085, 24 h) [µg/mL] | MIC (Shigella flexneri; RCMB 0100542, 24 h) [µg/mL] | MIC (Klebsiella pneumoniae; RCMB 010093, 24 h) [µg/mL] | MIC (Neisseria gonorrhoeae; RCMB 010076, 24 h) [µg/mL] | other results
1 | Cc1nc(-c2cccnc2)sc1C1=NNC(c2ccc(F)cc2F)C1 (stereo unspecified) | 62.5 (≈ 175 µM) | inactive | 125 (≈ 351 µM) | 125 (≈ 351 µM) | inactive | 250 (≈ 701 µM) | 125 (≈ 351 µM) | inactive | 125 (≈ 351 µM) | 125 (≈ 351 µM) | 125 (≈ 351 µM) | inactive | inactive | inactive |  |  |  |  |  |  | MIC (Candida albicans): inactive
2 | CC1(C)S[C@@H]2[C@H](NC(=O)[C@H](N)c3ccccc3)C(=O)N2[C@H]1C(=O)O [AMPICILLIN] | 0.007 (≈ 0.02 µM) |  | 0.06 (≈ 0.172 µM) | 1.95 (≈ 5.58 µM) |  |  |  |  |  | 0.48 (≈ 1.37 µM) |  |  |  |  | 0.24 (≈ 0.687 µM) |  |  |  |  |  | 
3 | Cc1nc(-c2cccnc2)sc1C(=O)/C=C/c1ccccc1[N+](=O)[O-] | 0.97 (≈ 2.76 µM) |  | 3.9 (≈ 11.1 µM) | 62.5 (≈ 178 µM) |  | 15.8 (≈ 45.1 µM) | 7.81 (≈ 22.2 µM) |  | 31.2 (≈ 88.9 µM) | 0.97 (≈ 2.76 µM) | 7.81 (≈ 22.2 µM) |  |  |  | 62.5 (≈ 178 µM) | 31.2 (≈ 88.9 µM) | 7.81 (≈ 22.2 µM) | 7.81 (≈ 22.2 µM) | 0.97 (≈ 2.76 µM) | 125 (≈ 356 µM) | MIC (Pseudomonas aeruginosa; RCMB 010043, 24 h): 125 µg/mL (≈ 356 µM)
4 | COc1ccc(C2CC(c3sc(-c4cccnc4)nc3C)=NN2)cc1 (stereo unspecified) | 15.6 (≈ 44.6 µM) | inactive | 15.6 (≈ 44.6 µM) | 250 (≈ 713 µM) |  | 62.5 (≈ 178 µM) | 31.2 (≈ 89.2 µM) | inactive | 62.5 (≈ 178 µM) | 15.6 (≈ 44.6 µM) | 31.2 (≈ 89.2 µM) |  |  |  |  | 250 (≈ 713 µM) | 31.2 (≈ 89.2 µM) | 62.5 (≈ 178 µM) | 62.5 (≈ 178 µM) | 500 (≈ 1430 µM) | 
5 | Cc1csc(-c2cccnc2)n1 | 1.95 (≈ 11.1 µM) |  | 0.97 (≈ 5.5 µM) | 31.2 (≈ 177 µM) |  | 3.9 (≈ 22.1 µM) | 1.95 (≈ 11.1 µM) |  | 15.6 (≈ 88.7 µM) | 0.97 (≈ 5.5 µM) | 7.81 (≈ 44.3 µM) |  |  |  | 15.6 (≈ 88.7 µM) | 31.2 (≈ 177 µM) | 3.9 (≈ 22.1 µM) | 3.9 (≈ 22.1 µM) | 1.95 (≈ 11.1 µM) | 62.5 (≈ 355 µM) | MIC (Pseudomonas aeruginosa; RCMB 010043, 24 h): 125 µg/mL (≈ 709 µM)
6 | Cc1nc(-c2cccnc2)sc1C(=O)/C=C/c1ccccc1 | 31.2 (≈ 102 µM) | inactive | 62.5 (≈ 204 µM) | 500 (≈ 1630 µM) |  | 125 (≈ 408 µM) | 62.5 (≈ 204 µM) | inactive | 125 (≈ 408 µM) | 31.2 (≈ 102 µM) | 125 (≈ 408 µM) |  |  | inactive |  | 500 (≈ 1630 µM) | 62.5 (≈ 204 µM) | 125 (≈ 408 µM) | 62.5 (≈ 204 µM) |  | 
7 | CC(=O)c1sc(-c2cccnc2)nc1C | 0.06 (≈ 0.275 µM) |  | 0.24 (≈ 1.1 µM) | 7.81 (≈ 35.8 µM) |  | 3.9 (≈ 17.9 µM) | 0.48 (≈ 2.2 µM) |  | 3.9 (≈ 17.9 µM) | 0.24 (≈ 1.1 µM) | 1.95 (≈ 8.93 µM) |  |  |  | 3.9 (≈ 17.9 µM) | 7.81 (≈ 35.8 µM) | 3.9 (≈ 17.9 µM) | 3.9 (≈ 17.9 µM) | 0.48 (≈ 2.2 µM) | 15.6 (≈ 71.6 µM) | MIC (Pseudomonas aeruginosa; RCMB 010043, 24 h): 500 µg/mL (≈ 2290 µM); Ratio [2]: 2
8 | Cc1nc(-c2cccnc2)sc1C1=NNC(c2ccc(Cl)cc2)C1 (stereo unspecified) | 62.5 (≈ 176 µM) | inactive | 125 (≈ 352 µM) | 125 (≈ 352 µM) | inactive | 250 (≈ 704 µM) | 125 (≈ 352 µM) | inactive | 125 (≈ 352 µM) | 62.5 (≈ 176 µM) | 125 (≈ 352 µM) | inactive | inactive | inactive |  |  |  |  |  |  | MIC (Candida albicans): inactive
9 | GENTAMICIN |  | 31.2 µg/mL |  |  | 1.95 µg/mL |  |  |  |  |  |  | 0.48 µg/mL | 0.24 µg/mL | 7.81 µg/mL |  |  |  |  |  |  | 
10 | CC(=O)Nc1ccc(-c2csc(-c3cccnc3)n2)cc1 | 0.97 (≈ 3.28 µM) | inactive | 3.9 (≈ 13.2 µM) |  | inactive |  | 7.81 (≈ 26.4 µM) | inactive | 15.6 (≈ 52.9 µM) | 1.95 (≈ 6.6 µM) | 7.81 (≈ 26.4 µM) | inactive | inactive | inactive |  |  |  |  |  |  | MIC (Candida albicans): inactive; MIC (Enterococcus faecalis): inactive; MIC (Talaromyces marneffei): inactive
11 | Cc1nc(-c2cccnc2)sc1C(=O)/C=C/c1ccc(Cl)cc1 | 31.2 (≈ 91.7 µM) | inactive | 62.5 (≈ 183 µM) |  |  | 62.5 (≈ 183 µM) | 31.2 (≈ 91.7 µM) | inactive | 125 (≈ 367 µM) | 31.2 (≈ 91.7 µM) | 62.5 (≈ 183 µM) | inactive |  | inactive |  | 250 (≈ 733 µM) | 62.5 (≈ 183 µM) |  | 31.2 (≈ 91.7 µM) |  | MIC (Enterococcus faecalis): inactive
12 | Cc1nc(-c2cccnc2)sc1C1=NNC(c2ccccc2)C1 (stereo unspecified) | 62.5 (≈ 195 µM) | inactive | 125 (≈ 390 µM) | 125 (≈ 390 µM) | inactive | 250 (≈ 780 µM) | 62.5 (≈ 195 µM) | inactive | 62.5 (≈ 195 µM) | 62.5 (≈ 195 µM) | 125 (≈ 390 µM) | inactive | inactive | inactive |  |  |  |  |  |  | MIC (Candida albicans): inactive
13 | O=c1oc2ccccc2cc1-c1csc(-c2cccnc2)n1 | 3.9 (≈ 12.7 µM) |  | 7.81 (≈ 25.5 µM) | 62.5 (≈ 204 µM) |  | 31.2 (≈ 102 µM) | 15.6 (≈ 51 µM) |  | 15.6 (≈ 51 µM) | 3.9 (≈ 12.7 µM) | 15.6 (≈ 51 µM) |  |  |  | 7.81 (≈ 25.5 µM) | 125 (≈ 408 µM) | 15.6 (≈ 51 µM) | 1.95 (≈ 6.37 µM) | 7.81 (≈ 25.5 µM) | 62.5 (≈ 204 µM) | MIC (Pseudomonas aeruginosa; RCMB 010043, 24 h): 62.5 µg/mL (≈ 204 µM)
14 | C[C@@H]1[C@H](O)[C@@H](C)/C=C/C=C/C=C/C=C/C=C/C=C/C=C/[C@H](O[C@@H]2O[C@H](C)[C@@H](O)[C@H](N)[C@@H]2O)C[C@@H]2O[C@](O)(C[C@@H](O)C[C@@H](O)[C@H](O)CC[C@@H](O)C[C@@H](O)CC(=O)O[C@H]1C)C[C@H](O)[C@H]2C(=O)O [AMPHOTERICIN B] |  |  |  |  |  | 1.95 (≈ 2.11 µM) | 0.48 (≈ 0.519 µM) |  | 1.95 (≈ 2.11 µM) |  | 0.97 (≈ 1.05 µM) |  |  |  |  | 0.24 (≈ 0.26 µM) |  |  |  |  | 
15 | COc1ccc(/C=C/C(=O)c2sc(-c3cccnc3)nc2C)cc1 | 1.95 (≈ 5.8 µM) |  | 3.9 (≈ 11.6 µM) | 62.5 (≈ 186 µM) |  | 7.81 (≈ 23.2 µM) | 7.81 (≈ 23.2 µM) |  | 31.2 (≈ 92.9 µM) | 3.9 (≈ 11.6 µM) | 15.6 (≈ 46.5 µM) |  |  |  | 31.2 (≈ 92.9 µM) | 62.5 (≈ 186 µM) | 7.81 (≈ 23.2 µM) | 7.81 (≈ 23.2 µM) | 3.9 (≈ 11.6 µM) | 125 (≈ 372 µM) | MIC (Pseudomonas aeruginosa; RCMB 010043, 24 h): 250 µg/mL (≈ 743 µM)
16 | Cc1nc(-c2cccnc2)sc1C(=O)/C=C/c1ccc(F)cc1F | 15.6 (≈ 45.7 µM) | inactive | 31.2 (≈ 91.3 µM) | 250 (≈ 730 µM) |  | 62.5 (≈ 183 µM) | 62.5 (≈ 183 µM) | inactive | 125 (≈ 365 µM) | 31.2 (≈ 91.3 µM) | 62.5 (≈ 183 µM) | inactive |  | inactive |  | 500 (≈ 1460 µM) | 62.5 (≈ 183 µM) |  | 31.2 (≈ 91.3 µM) |  | 
